KCC2 mod = modulators of human KCC2 chloride dependent transport; KCC2 cells, thallium flux FluoZin-2 fluorescence; B-score of Tl+ flux slope (higher = more flux/activation; lower = inhibition) at 10 µM; actives 2.2% (n = 190,000);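 active = thallium flux slope and its plate-corrected score both differing from the plate sample mean at a set confidence after two filtering rounds, in either direction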;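 also: slope of fluorescence scaled to starting intensity during 10 to 20 s after thallium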
KCNQ1 act = human KCNQ1 channel potentiation or activation; P51787; CHO-K1 KCNQ1, thallium flux FluxOR fluorescence; active compounds read high; B-score at 10 µM; actives 0.35% (n = 310,000); AID 2648;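 active = fluorescence ratio B-score, a plate-corrected score, at least three library SD, with initial intensity B-score within 5 SD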
Target sequence (P51787 whole entry, looked up): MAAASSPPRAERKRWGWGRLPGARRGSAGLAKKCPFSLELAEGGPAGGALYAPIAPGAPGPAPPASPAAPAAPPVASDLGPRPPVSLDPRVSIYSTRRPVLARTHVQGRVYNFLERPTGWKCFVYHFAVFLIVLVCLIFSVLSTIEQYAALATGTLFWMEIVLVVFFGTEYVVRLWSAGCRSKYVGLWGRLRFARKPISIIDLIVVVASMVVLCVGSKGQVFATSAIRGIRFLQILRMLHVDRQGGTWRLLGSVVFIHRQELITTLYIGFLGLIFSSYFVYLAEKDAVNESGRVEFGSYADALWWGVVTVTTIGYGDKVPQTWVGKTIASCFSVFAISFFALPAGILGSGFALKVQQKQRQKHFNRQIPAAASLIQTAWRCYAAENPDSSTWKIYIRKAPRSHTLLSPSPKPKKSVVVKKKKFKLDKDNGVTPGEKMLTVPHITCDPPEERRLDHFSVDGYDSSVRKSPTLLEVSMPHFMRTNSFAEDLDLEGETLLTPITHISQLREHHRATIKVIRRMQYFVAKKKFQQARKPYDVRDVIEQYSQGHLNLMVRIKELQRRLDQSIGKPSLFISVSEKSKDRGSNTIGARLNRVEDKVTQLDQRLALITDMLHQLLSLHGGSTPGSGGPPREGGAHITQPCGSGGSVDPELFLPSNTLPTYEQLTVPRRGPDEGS
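Assay system: CHO-K1 cells stably expressing KCNQ1; Medium: assay buffer with matched DMSO; Also added: K+/Tl+ depolarizing stimulus; Dosing: single dose; Timing: dye 90 min, compound 20 min, room temperature; Measured by: kinetic FluxOR thallium fluorescence, 10-s 1-Hz baseline, 110-s post-stimulus read; Read-out: peak-minus-minimum fluorescence over initial fluorescence, negative-control normalized, B-scored.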
KCNK9 inh = inhibitors of human KCNK9 two-pore domain potassium channel | Q9NPC2 | HEK293 KCNK9, FluxOR thallium flux fluorescence; active compounds read low | AID 488922 | B-score at 10 µM | actives 1.2% (n = 310,000);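 active = ratio B-score over 3 SD below the library mean, with starting fluorescence within 5 SD of its mean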;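 also: negative B-score means less thallium flux so channel inhibition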
hERG protect = shields human hERG channel from block by proarrhythmic agents; activation (rescue from dofetilide block), less the hit threshold, % at 10 µM; AID 1511; actives 0.51% (n = 310,000); CHO-hERG, FluxOR thallium flux, dofetilide IC70 present;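 active = activation above the mean of controls blocked by dofetilide plus 5 SD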;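 also: thallium influx through hERG after potassium depolarization seen as dye fluorescence rise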
KCNQ1 block = human KCNQ1 channel inhibition; P51787; AID 2642; actives 1.3% (n = 310,000); CHO-K1 KCNQ1, FluxOR thallium flux fluorescence; active compounds read high; B-score at 10 µM;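 active = compounds whose thallium flux B-score, printed positive for inhibition, exceeds three library SD while starting fluorescence stays within three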;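 also: channel opened by potassium depolarization with thallium stimulus after 20 min compound exposure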
KCNK3 block = human KCNK3 channel inhibition, primary screen; O14649; CHO-KCNK3 thallium flux, FluxOR fluorescence; active compounds read low; B-score at 10 µM; actives 0.84% (n = 340,000); AID 602410;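 active = B-score under library mean minus 4 SD, starting fluorescence ratio at most library mean plus 5 SD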;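 also: more negative B-score means stronger inhibition of thallium flux through KCNK3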
KCNQ1 inh valid = reconfirmed blocker of the human KCNQ1 potassium channel. shares compounds with KCNQ1 block. KCNQ1 cell line, FluxOR thallium flux fluorescence. inhibition, % at 10 µM. actives 93% (n = 1,600). AID 588353;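 active = primary screen active, with duplicate mean exceeding buffer control mean plus 3 SD of buffer wells, cut at about 28% in these data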;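 also: 0% = buffer control ratio and 100% = XE991 inhibitor control ratio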
CHO Tl flux = KCNQ1 inhibitor counter-screen hit in parental CHO cells | shares compounds with KCNQ1 block | fluorescence ratio (Tl flux) at 10 µM | parental CHO-K1, FluxOR thallium flux fluorescence ratio; active compounds read low; zero means no signal rise above baseline | actives 21% (n = 1,600);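 active = mean of duplicate thallium-flux fluorescence ratios in parental host cells more than 5 SD below the buffer control mean, cut at about 0.38 in these data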;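 also: ratio is peak minus minimum fluorescence divided by baseline fluorescence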
KCNQ1 APC inh = human KCNQ1 inhibition validated by electrophysiology | calls only at 10 µM | shares compounds with KCNQ1 block | KCNQ1-CHO cells, automated patch clamp current | AID 624120 | actives 20% (n = 490);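 active = KCNQ1 current drop exceeding 3 SD of negative control wells, seen in both duplicate runs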;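 also: steady state current during a 2 s step from -80 to +40 mV; negative values mean current inhibition and positive values mean potentiation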
KCNQ2 inh = selectivity of KCNQ1 inhibitors: inhibition of rat KCNQ2 channel | KCNQ2 cells, FluxOR thallium flux fluorescence | actives 71% (n = 1,600) | inhibition, % at 10 µM | shares compounds with KCNQ1 block;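 active = mean percent inhibition of the KCNQ2 thallium signal more than 5 SD above the buffer-only control wells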;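 also: KCNQ2 expressed in CHO cells; 0% = buffer control wells and 100% = XE-991 inhibitor control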
KCNQ1-KCNE1 inh = KCNQ1 inhibitor that also blocks human KCNQ1/KCNE1 channel; shares compounds with KCNQ1 block; KCNQ1/KCNE1 cells, FluxOR thallium flux fluorescence; inhibition, % at 10 µM; actives 77% (n = 1,600); AID 652147;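 active = mean percent inhibition of duplicate wells above the buffer-only control mean plus 3 SD of those controls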;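 also: 0% = buffer only wells and 100% = XE-991 inhibitor control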
KCNK9 inh conf = human KCNK9 inhibitor confirmation. actives 43% (n = 4,900). HEK293 KCNK9 cells, FluxOR thallium flux fluorescence. inhibition, % at 10 µM. shares compounds with KCNK9 inh;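 active = thallium signal inhibited by more than 5 SD of the compound-free buffer control wells, on both duplicate plates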;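 also: 0% = assay buffer control wells without compound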
Kir21 sel = selectivity of KCNK9 modulators against mouse Kir2.1; shares compounds with KCNK9 inh; Kir2.1 cells, FluxOR thallium flux fluorescence; inhibition, % at 10 µM; actives 4% (n = 4,900);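 active = thallium signal drop more than 5 SD beyond the mean of the no-compound control wells, seen in both duplicate plates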;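 also: signal is fluorescence rise after thallium addition divided by baseline fluorescence; plate controls were assay buffer only for no effect and full block by chlorpromazine control for full effect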
HEK293 Tl ctr = second check of KCNK9 modulator effects in non-induced HEK293 cells. shares compounds with KCNK9 inh. FluxOR thallium flux. actives 40% (n = 4,900). inhibition, % at 10 µM;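 active = thallium signal drop beyond 5 SD of the untreated control mean, on both duplicate plates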;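 also: plate controls were buffer only IC0 wells for no effect and SID17386958 at its maximal inhibitory level for full effect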
KCNK3 confirm = confirmation of human KCNK3 two-pore domain potassium channel inhibitors; shares compounds with KCNK3 block; CHO-KCNK3 thallium flux, FluxOR fluorescence; 0% buffer, 100% carvedilol maximal block; ratio percent of control, % at 10 µM; actives 99% (n = 2,400);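 active = ratio percent of control, averaged over triplicates, above buffer control mean plus 5 SD, cut at about 64% in these data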;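 also: ratio is the fluorescence rise from min to max over baseline after thallium stimulus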
KCNK3 noninduced = activity in cells without induced KCNK3 expression | thallium flux ratio (lower = more inhibition) at 10 µM | non-induced KCNK3 parental cells, FluxOR thallium flux; active compounds read low | shares compounds with KCNK3 block | actives 40% (n = 2,400) | AID 651747;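 active = thallium flux ratio, averaged over three wells, more than 5 SD below the buffer control mean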;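 also: host cells are CHO cells without KCNK3 induction; ratio is peak minus trough fluorescence over baseline then normalized to buffer controls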
* = called active by the depositor; i = inactive; . = no result given; + = active, no number. Shown are actives, neighbours in structure and some others; about 4.1% of the full set was active somewhere.

SMILES	KCC2 mod	KCNQ1 act	KCNK9 inh	hERG protect	KCNQ1 block	KCNK3 block	KCNQ1 inh valid	CHO Tl flux	KCNQ1 APC inh	KCNQ2 inh	KCNQ1-KCNE1 inh	KCNK3 confirm	KCNK3 noninduced	others
CC(C)(C)c1nnc(NC(=O)c2cccnc2)s1	-0.14	i	i	-17	i	i	.	.	.	.	.	.	.
CCOC(=O)Cc1c(Sc2ccccc2)c2ccccc2n1C	1.4	i	-8*	-3	7*	i	94*	0.47	i	88%*	114%*	.	.
Cc1cc(=O)oc2cc(OCC(=O)N3CCC(O)CC3)c(Cl)cc12	.	i	i	-2	i	i	.	.	.	.	.	.	.
COc1ccccc1N(C(=O)NCc1ccccc1)C1=NCC(C)S1 (stereo not given)	-2.4	i	i	-4	i	i	.	.	.	.	.	.	.	KCNK9 inh conf=i;Kir21 sel=i;HEK293 Tl ctr=i
COC(=O)c1ccc(C)c(NC(=O)CCn2[nH]c(=O)ccc2=O)c1	.	.	.	.	.	i	.	.	.	.	.	.	.
O=C(Nc1ccc(NC(=O)c2cccc([N+](=O)[O-])c2)cc1)c1cccc([N+](=O)[O-])c1	.	i	i	-5	i	i	.	.	.	.	.	.	.
O=C(NCCSCc1ccco1)Nc1cc(Cl)cc(Cl)c1	-1.2	i	-8.2*	-19	8*	-13*	134*	0.42	i	i	91%*	100*	i	KCNK9 inh conf=68%*;Kir21 sel=i;HEK293 Tl ctr=32%*
Cc1ccc(SCC(=O)NCCSCc2ccccc2)cc1	-1.8	i	i	-10	i	i	.	.	.	.	.	.	.	KCNK9 inh conf=i;Kir21 sel=i;HEK293 Tl ctr=i
CC1(C)Cc2c(C#N)c(SCCOc3ccccc3)nc(N3CCOCC3)c2CO1	0.45	i	i	-21	7*	-9.4*	84*	0.45	.	65%*	164%*	.	.
CC(C)OCCCNc1nc(-c2ccccc2)nc2ccccc12	.	i	i	-24	7*	-10*	88*	0.48	i	117%*	152%*	123*	i
CCOC(=O)Nc1nc(-c2ccccc2)c(C(=O)c2ccc(Cl)cc2)s1	0.55	i	-15*	-12	7*	-8.7*	98*	0.36*	.	94%*	171%*	125*	0.16*	KCNK9 inh conf=40%*;Kir21 sel=i;HEK293 Tl ctr=42%*
CCCNC(=S)N1CCN(c2nc(C)nc3sc4c(c23)CCCC4)CC1	-0.71	i	i	-13	8*	-9.5*	112*	0.41	i	135%*	170%*	134*	0.14*
CCOc1ccc(N(CC(=O)Nc2ccc(C)c(C)c2)S(=O)(=O)c2c(C)noc2C)cc1	0.29	i	i	-5	7*	-9.7*	96*	0.38	i	112%*	143%*	93*	i
CCOC(=O)C1CCN(c2c(C(=O)c3ccccc3)cnc3ccc(CC)cc23)CC1	-0.47	i	-11*	-7	7*	-12*	134*	0.4	.	128%*	192%*	110*	i	KCNK9 inh conf=28%*;Kir21 sel=i;HEK293 Tl ctr=34%*
CCOC(=O)C1(Cc2ccc(OC)cc2)CCN(C(=O)CN2CCCCC2=O)CC1	1.2	i	i	-9	i	i	.	.	.	.	.	.	.
O=C(C(Cc1ccccc1)n1cccc1)N1CCN(c2cccc(Cl)c2)CC1 (stereo not given)	-0.0054	i	i	-6	8*	-9.2*	116*	0.33*	.	117%*	158%*	98*	0.14*
N#CC1=C2N=C(N)c3ccccc3N2C2=C(C(=O)CCC2)C1c1ccccc1F (stereo not given)	-0.33	i	i	-10	i	i	.	.	.	.	.	.	.
CCOc1ccc(N(C)S(=O)(=O)c2cc(-c3cc(C)no3)ccc2CC)cc1	.	i	-7.8*	-5	13*	-13*	98*	0.36*	.	118%*	138%*	123*	0.14*
CCOC(=O)C1CCN(c2ncnc3c2c(-c2ccccc2)cn3-c2ccccc2)CC1	0.0025	i	i	-22	9*	i	138*	0.4	i	104%*	+	.	.
O=C(/C=C/c1ccccc1)NC(NC(=S)Nc1ccc(Cl)cc1Cl)C(Cl)(Cl)Cl (stereo not given)	-0.54	i	i	-13	i	i	.	.	.	.	.	.	.	KCNK9 inh conf=i;Kir21 sel=i;HEK293 Tl ctr=i
COc1ccc2c(C)c(C(=O)N3CCN(Cc4ccccc4)CC3)oc2c1	.	i	i	-8	i	i	.	.	.	.	.	.	.	KCNK9 inh conf=i;Kir21 sel=i;HEK293 Tl ctr=i
O=C(c1cnc(N2CCN(c3ccccn3)CC2)c2ccccc12)N1CCN(c2cccc(Cl)c2)CC1	0.4	i	i	-3	10*	-9.3*	102*	0.38*	.	119%*	130%*	97*	i
Cc1cccc2sc(NC(=O)C3c4ccccc4Oc4ccccc43)nc12	.	i	-10*	-13	13*	-10*	112*	0.45	i	76%*	144%*	130*	0.15*	KCNK9 inh conf=44%*;Kir21 sel=i;HEK293 Tl ctr=40%*
COc1cc(C)ccc1NC(=O)Cc1csc(NC(=O)Nc2ccccc2OC)n1	.	i	-8.8*	-22	17*	-13*	115*	0.49	i	121%*	172%*	133*	i	KCNK9 inh conf=28%*;Kir21 sel=i;HEK293 Tl ctr=24%*

Screening data (PubChem BioAssay)
